RanGTP-Imp inh – disruptors of Ran-importin-beta complex formation – biochemical, FRET, CFP-Ran, YFP-importin-beta, homogeneous, primary screen | AID 2216 | cell-free CFP-Ran/YFP-importin-beta FRET ratio | actives 1.1% (n = 300,000) | inhibition, % (no concentration beside the values);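 active = more than half of the replicate wells show a fall in the fluorescence ratio signal beyond about 16%, limit read from the data, passing the limit was not always enough; inconclusive = exactly half of the replicate wells pass the set limit; inactive = fewer than half of replicates pass the limit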;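 note: 0% = DMSO wells and 100% = Ran loaded with GDP instead of GTP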
Wee1 stabilizer – human Wee1 degradation inhibition, primary screen. P30291. HeLa Luc-Wee1K328M stability, luciferase luminescence; 100% = proteasome inhibitor MG132 effect. reporter increase, % at 5 µM. actives 1.2% (n = 220,000);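 active = activation above the mean of all tested compounds plus 3 SD, set per screening run, cut at about 8.8% in these data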;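 note: cells exposed to compound for 20 h before luminescence read; 0% = DMSO alone and 100% = MG132 at 30 µM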
Runt-SMMHC FRET – Runt domain-CBFb-SMMHC interaction inhibition | Q01196+Q13951 | Cerulean-Runt/Venus-CBFb-SMMHC FRET ratio 530/480, 1 h | inhibition, % at 20 µM | actives 0.74% (n = 220,000) | AID 1434;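 active = mean inhibition across duplicate retests at 20 µM reaching about 50%, limit read from the data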;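 note: 0% = DMSO wells and 100% = wells with excess untagged CBFb-SMMHC; inhibitors lower the FRET ratio by blocking Runt binding to CBFb-SMMHC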
Target sequence (Q01196 whole entry, looked up, the tested form may be a part): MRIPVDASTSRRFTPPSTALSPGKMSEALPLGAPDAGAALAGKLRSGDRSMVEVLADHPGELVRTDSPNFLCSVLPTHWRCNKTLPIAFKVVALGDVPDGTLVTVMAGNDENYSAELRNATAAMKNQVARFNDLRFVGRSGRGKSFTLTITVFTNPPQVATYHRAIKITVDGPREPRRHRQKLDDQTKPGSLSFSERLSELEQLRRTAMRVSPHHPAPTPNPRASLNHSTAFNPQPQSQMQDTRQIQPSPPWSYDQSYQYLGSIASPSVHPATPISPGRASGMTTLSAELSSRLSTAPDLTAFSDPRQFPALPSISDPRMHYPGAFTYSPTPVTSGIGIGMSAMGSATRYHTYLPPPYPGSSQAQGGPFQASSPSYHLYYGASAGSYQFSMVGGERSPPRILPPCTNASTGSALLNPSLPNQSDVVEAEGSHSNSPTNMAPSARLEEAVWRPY
Target sequence (Q13951 whole entry, looked up, the tested form may be a part): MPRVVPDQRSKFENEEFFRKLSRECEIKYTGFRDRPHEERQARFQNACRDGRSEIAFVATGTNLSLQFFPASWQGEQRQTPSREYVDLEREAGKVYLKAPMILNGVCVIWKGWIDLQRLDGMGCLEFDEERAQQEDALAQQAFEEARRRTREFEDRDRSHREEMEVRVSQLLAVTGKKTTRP
Runt-CBFb FRET – Runt domain-CBFb interaction inhibition | Q01196+Q13951 | actives 0.46% (n = 220,000) | Cerulean-Runt/Venus-CBFb FRET ratio 530/480, 1 h | inhibition, % at 20 µM;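 active = inhibition over about 50% at 20 µM in the single-dose screen, limit read from the data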;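 note: 0% = DMSO wells and 100% = excess unlabeled CBFb competitor control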
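Schedule: protein complex preformed 1 h, compound exposure 1 h, room temperature, dark; test system: Cerulean-labeled Runt domain protein; amount: 100 nM per protein; buffer or medium: Tris 50 mM pH 7.5, KCl, K2SO4, 0.01% BSA; read-out: loss of energy transfer signal; detection: FRET fluorescence; controls: 5 µM unlabeled CBFb as full-inhibition high control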
KLK7 zymogen act – proKLK7 (human) activation, primary screen. P49862. purified proKLK7, EDANS-DABCYL substrate fluorescence; 100% is mature enzyme control, 0% vehicle. activation, % at 7 µM. actives 0.9% (n = 370,000);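 active = activation above the mean of all tested compounds plus 3 SD, computed per campaign excluding outliers beyond control limits, cut at about 13% in these data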
AI-2 QS modul – modulates the Vibrio harveyi AI-2 quorum sensing system | activity change, % at 7.5 µM | actives 0.4% (n = 300,000) | AID 2094 | Vibrio harveyi JMH597 AI-2 luminescence/OD600 ratio, 9 h; stronger effect = lower value; strain lacks LuxN and CqsS sensors; 0 = neutral-control median; in the data active = activity change below about -75%, passing the limit was not always enough; inconclusive = no clear call, values can overlap the other calls;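 note: luminescence divided by OD600 gain over 9 h not by final OD600 alone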
Runt-CBFb TRFRET – Runt-CBFb binding inhibition. shares compounds with Runt-CBFb FRET. inhibition, % at 20 µM. TR-FRET RUNX1 Runt domain-CBFb binding. actives 20% (n = 480). AID 1502; in the data active = inhibition above about 40%
YIC FRET counter – counter-screen YIC FRET for RanGTP-importin-beta inhibitors | Purified YIC probe, intramolecular FRET ratio YFP/CFP | IC50, µM | actives 40% (n = 1,000) | shares compounds with RanGTP-Imp inh | AID 435026;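 active = fitted half-maximal inhibitory concentration no more than tenfold above the top dose tested; inconclusive = flat fit with 30 to 70% activity, or poor fit; inactive = half-maximal concentration beyond tenfold above the top dose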
KLK7 act conf – proKLK7 activation, confirmation | shares compounds with KLK7 zymogen act | purified proKLK7, EDANS-DABCYL substrate fluorescence; scaled: vehicle 0, mature enzyme 100 | activation, % at 7 µM | actives 68% (n = 3,200);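 active = activation, as change over the incubation, above the mean of all tested compounds plus 3 SD, cut at about 13% in these data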
EDANS interfere – counter-screen for kallikrein-7 activators: EDANS-DABCYL optical interference. actives 80% (n = 3,200). activation, % at 7 µM. EDANS-DABCYL substrate fluorescence interference, no enzyme, 4 h; solvent 0%, active enzyme control 100%. shares compounds with KLK7 zymogen act;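 active = activation above the all-compound mean plus 3 SD, ignoring values outside control-based bounds, cut at about 4.8% in these data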;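 note: value is the 4 h activation minus the activation read at time zero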
The depositor's hits bear a star; u = inconclusive; x = not tested or not shown. A selection: hits, their analogues and other compounds. The true share with any hit is near 2.9%.

SMILES	RanGTP-Imp inh	Wee1 stabilizer	Runt-SMMHC FRET	Runt-CBFb FRET	KLK7 zymogen act	AI-2 QS modul	Runt-CBFb TRFRET	others
CC(=O)Nc1ccc(S(=O)(=O)N2C(C)CCCC2C)cc1 (configuration not stated)	-5	x	x	x	0	3	x
CCNc1ccc2c(Cl)cc(=O)oc2c1	36*	2	95*	55*	25*	35	7	KLK7 act conf=30*;EDANS interfere=38*
N#CC1=C(N)OC2=C(CCc3ccccc32)C1c1ccccc1Cl (configuration not stated)	4	-1	30	12	-26	28	x
O=C(O)CSc1c2c(nc3cc(C(=O)N4CCOCC4)ccc13)CCCC2	31*	3	102*	59*	0	16	31
CC(=O)NC(c1ccccc1)c1nc(-c2ccc(Cl)cc2)cs1 (configuration not stated)	x	x	x	x	-1	x	x
Cc1ccc(C2OC34CCCCCC3C(C#N)(C(=N)O4)C2(C#N)C#N)cc1 (configuration not stated)	34*	1	99*	52*	16*	35	30	KLK7 act conf=29*;EDANS interfere=34*
COc1ccc(C(=O)Oc2ccc3oc(=O)sc3c2)cc1	1	3	40	65*	0	25	0
CCOc1ccc(CCNC(=O)CS(=O)Cc2nc(-c3ccc(OC)c(OC)c3)oc2C)cc1OCC (configuration not stated)	2	x	x	x	0	-5	x
Cc1ccc(C2(C)NC(=O)N(CC(=O)NCCC3=CCCCC3)C2=O)cc1 (configuration not stated)	2	2	-10	0	0	-74	x
N#Cc1c2c(c(Nc3ccccc3)n3c1nc1ccccc13)CCC2	77*	-2	70*	55*	0	16	-2
Cc1ccc(N=Cc2cc3c(cc2O)OC(N)=C(C#N)C3c2ccccc2)cc1 (configuration not stated)	43*	0	117*	79*	-30	24	4	YIC FRET counter=>50
Cc1cccn2c(=O)c3cc(C(=O)NCC(C)C)sc3nc12	-4	x	x	x	0	35	x
CC(C)(C)N1CCC1CN (configuration not stated)	x	1	-2	-1	0	x	x
COC(=O)c1c(NC(=O)c2ccc(S(=O)(=O)N3CC(C)OC(C)C3)cc2)sc2c1CCN(C)C2 (configuration not stated)	x	x	x	x	-16	x	x
CC(C)C(=O)N(c1ccc2oc(=O)sc2c1)S(=O)(=O)c1ccccc1	2	3	63*	58*	0	-2	19
O=C(NNC(=O)c1ccccc1C(=O)O)c1ccc(-c2ccccc2)cc1	-3	4	3	-1	0	-37	x
Cc1cc(C)n2nc3nc4c(cc3c2n1)CCCC4	5	1	x	65*	4	9	63*
Cc1ccc(S(=O)(=O)NC(C(=O)Oc2cc3oc(=O)cc(C)c3cc2Cl)C(C)C)cc1 (configuration not stated)	u	2	115*	61*	104*	16	53*	KLK7 act conf=173*;EDANS interfere=102*
O=C(Cn1c2ccccc2c(=O)c2ccccc21)N/N=C/c1ccc(N2CCCC2)c([N+](=O)[O-])c1	28*	5	133*	76*	1	3	-1	YIC FRET counter=>50
CCCCc1cc(=O)oc2c(CN(CC)CC)c(O)c(Cl)cc12	u	0	150*	75*	63*	-3	-32	KLK7 act conf=70*;EDANS interfere=71*
CC1(C2CC2)NC(=O)N(CC(=O)N2CCN(c3ccc(F)cc3)CC2)C1=O (configuration not stated)	x	x	x	x	0	x	x
Cc1ccc(C(=O)NNc2c3ccccc3nc3ccccc23)cc1	39*	-2	28	73*	5	-3	-9	YIC FRET counter=>50
CC(C)OCCCn1c(=O)c2ccccc2n2c(CCC(=O)NC3CCN(Cc4ccccc4)CC3)nnc12	4	x	x	x	1	-1	x
COc1ccc(S(=O)(=O)N2CCCCC2)cc1NC(=O)c1ccc2c(c1)OCO2	2	-1	3	-2	0	27	x
COC(=O)C1=C(C)NC2=C(C(=O)CCC2)C1c1cccc(C)n1 (configuration not stated)	19*	-3	132*	60*	4	5	4	YIC FRET counter=31*
SMILES	RanGTP-Imp inh	Wee1 stabilizer	Runt-SMMHC FRET	Runt-CBFb FRET	KLK7 zymogen act	AI-2 QS modul	Runt-CBFb TRFRET	others
COc1cccc(CNC(=O)CN2C(=O)CSc3ccc(S(=O)(=O)N4CCCC4)cc32)c1	-1	3	3	-1	0	27	x
NS(=O)(=O)c1ccc(NC(=S)N2CCN(c3cccc(Cl)c3)CC2)cc1	-1	1	36	52*	0	11	58*
Cc1cccc(NC(=O)NCc2ccc3[nH]c(C)cc3c2)c1	0	1	-2	-7	0	7	x
CN(Cc1ccccc1)C(=O)COC(=O)CCN1C(=O)C2CC=CCC2C1=O (configuration not stated)	x	x	x	x	0	x	x
Cc1ccccc1C(=O)OCCN(C)Cc1ccccc1	1	-1	-2	-3	-1	15	x
O=S(=O)(Nc1ccc(-c2nc3cccnc3s2)cc1)c1ccccc1F	9	0	146*	81*	99*	-1	-2	KLK7 act conf=66*;EDANS interfere=73*
S=c1[nH]nc(-c2cc3c(s2)-c2ccccc2CC3)o1	17*	-1	70*	57*	39*	44	17	KLK7 act conf=70*;EDANS interfere=70*
CC(=O)Oc1cc2oc(=O)cc(C)c2cc1Cl	13	4	113*	79*	82*	26	-57	KLK7 act conf=368*;EDANS interfere=377*
O=C(CN1C(=O)c2ccccc2S1(=O)=O)Nc1cccc(S(=O)(=O)N2CCCCC2)c1	x	x	x	x	0	x	x
CCn1nc(NC(=O)c2ccccn2)c2cc3cccc(C)c3nc21	38*	-2	39	60*	-1	14	-17	YIC FRET counter=0.86*
N#Cc1c(N)n(-c2cccc(O)c2)c2nc3ccccc3nc12	27*	0	102*	73*	117*	14	28	KLK7 act conf=42*;EDANS interfere=47*
C[C@H](CO)N1C[C@H](C)[C@@H](CN(C)S(=O)(=O)c2cccs2)Oc2ccc(NC(=O)Cc3ccccc3)cc2CC1=O	x	x	x	x	x	x	x	YIC FRET counter=>50
CCOC(=O)C1(CCc2ccccc2)CCN(C(=O)c2cnc(C)cn2)CC1	2	-5	-1	-3	0	27	x

Screening results deposited in PubChem by several laboratories.
